According to ChEMBL document CHEMBL1914423, “New imidazo[2,1-b]thiazole derivatives: synthesis, in vitro anticancer evaluation, and in silico studies” (Eur J Med Chem, 2011):

Columns and labels:
Assay type in all cases: functional
RPMI-8226 = experiment: Anticancer activity against human RPMI8226 cells after 48 hrs by SRB assay; details: RPMI-8226, 48 h
SR = experiment: Anticancer activity against human SR cells after 48 hrs by SRB assay
Summary of the method: (§1)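 NCI-60 five-dose mode: cells in RPMI 1640 with 5% FBS and 2 mM glutamine, plated at 5000–40,000 cells/well, and preincubated 24 h, with time-zero plates TCA-fixed. Drug given at five concentrations (10-fold or ½-log serial dilutions). Cold TCA fixation 60 min at 4 °C, SRB stain, Tris solubilization, A515. IC50 taken where [(Ti−Tz)/(C−Tz)]×100 = 50.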

A549 = experiment: Anticancer activity against human A549 cells after 48 hrs by SRB assay; details: A549, 48 h
Summary of the method: (§2)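 NCI five-dose screen. Cells in RPMI 1640 with 5% FBS and 2 mM L-glutamine, seeded at 5000–40,000 cells/well according to doubling time, then pre-incubated 24 h at 37 °C in 5% CO2. Drugs dissolved in DMSO, five concentrations by 10-fold or 1/2-log dilution. Cells fixed with TCA, SRB-stained, A515 read. IC50 solved from [(Ti−Tz)/(C−Tz)]×100 = 50.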

HOP-62 = experiment: Anticancer activity against human HOP62 cells after 48 hrs by SRB assay; details: HOP-62, 48 h; summary of the method: as §2
HOP-92 = experiment: Anticancer activity against human HOP92 cells after 48 hrs by SRB assay; details: HOP-92, 48 h; summary of the method: as §2
NCI-H522 = experiment: Anticancer activity against human NCI-H522 cells after 48 hrs by SRB assay; details: NCI-H522, 48 h
COLO 205 = experiment: Anticancer activity against human COLO205 cells after 48 hrs by SRB assay; details: COLO 205, 48 h; summary of the method: as §2
HCC 2998 = experiment: Anticancer activity against human HCC2998 cells after 48 hrs by SRB assay; details: HCC 2998, 48 h; summary of the method: as §2
HCT-116 = experiment: Anticancer activity against human HCT116 cells after 48 hrs by SRB assay; details: HCT-116, 48 h; summary of the method: as §2
SW-620 = experiment: Anticancer activity against human SW620 cells after 48 hrs by SRB assay; details: SW-620, 48 h; summary of the method: as §1
SF-295 = experiment: Anticancer activity against human SF295 cells after 48 hrs by SRB assay; details: SF-295, 48 h
SNB-75 = experiment: Anticancer activity against human SNB75 cells after 48 hrs by SRB assay; details: SNB-75, 48 h
U-251 = experiment: Anticancer activity against human U251 cells after 48 hrs by SRB assay; details: U-251, 48 h; summary of the method: as §1
LOX IMVI = experiment: Anticancer activity against human LOXIMVI cells after 48 hrs by SRB assay; summary of the method: as §2
Malme-3M = experiment: Anticancer activity against human MALME-3M cells after 48 hrs by SRB assay; summary of the method: as §2
SK-MEL-28 = experiment: Anticancer activity against human SK-MEL-28 cells after 48 hrs by SRB assay; details: SK-MEL-28, 48 h
UACC-257 = experiment: Anticancer activity against human UACC257 cells after 48 hrs by SRB assay; details: UACC-257, 48 h; summary of the method: as §1
OVCAR-3 = experiment: Anticancer activity against human OVCAR3 cells after 48 hrs by SRB assay; details: OVCAR-3, 48 h
OVCAR-8 = experiment: Anticancer activity against human OVCAR8 cells after 48 hrs by SRB assay; details: OVCAR-8, 48 h
NCI/ADR-RES = experiment: Anticancer activity against human NCI/ADR-RES cells after 48 hrs by SRB assay
A498 = experiment: Anticancer activity against human A498 cells after 48 hrs by SRB assay; details: A498, 48 h; summary of the method: as §2
ACHN = experiment: Anticancer activity against human ACHN cells after 48 hrs by SRB assay; summary of the method: as §2
CAKI-1 = experiment: Anticancer activity against human Caki1 cells after 48 hrs by SRB assay; details: CAKI-1, 48 h; summary of the method: as §2
SN12C = experiment: Anticancer activity against human SN12C cells after 48 hrs by SRB assay
TK-10 = experiment: Anticancer activity against human TK10 cells after 48 hrs by SRB assay; details: TK-10, 48 h; summary of the method: as §1
UO-31 = experiment: Anticancer activity against human UO31 cells after 48 hrs by SRB assay; details: UO-31, 48 h; summary of the method: as §1
DU-145 = experiment: Anticancer activity against human DU145 cells after 48 hrs by SRB assay; details: DU-145, 48 h; summary of the method: as §2
MCF7 = experiment: Anticancer activity against human MCF7 cells after 48 hrs by SRB assay; details: MCF7, 48 h; summary of the method: as §2
[1] = Anticancer activity against human Hs 578T cells after 48 hrs by SRB assay; summary of the method: as §2
[2] = read-out: LC50 (the source's name)

COc1cccc(-c2nc3sccn3c2-c2ccnc(NCCNC(=O)Nc3cccc(C(F)(F)F)c3)n2)c1
GI50 (RPMI-8226): 1.92 µM | LC50 (RPMI-8226): > 100 µM | TGI (RPMI-8226): 5.11 µM | GI50 (SR): 3.75 µM | TGI (SR): 29.7 µM | CC50 (SR; [2]): > 100 µM | GI50 (A549): 3.82 µM | LC50 (concentration giving 50% net tumour cell kill) (A549): > 100 µM | TGI (A549): 17.1 µM | GI50 (HOP-62): 6.71 µM | LC50 (concentration killing 50% of starting cells) (HOP-62): > 100 µM | TGI (HOP-62): 42.4 µM | GI50 (HOP-92): 0.853 µM | TGI (HOP-92): 9.47 µM | CC50 (HOP-92; [2]): > 100 µM | GI50 (NCI-H522): 2.67 µM | TGI (NCI-H522): 8.51 µM | CC50 (NCI-H522; [2]): 86.5 µM | GI50 (COLO 205): 5.37 µM | TGI (COLO 205): 19.2 µM | CC50 (COLO 205; [2]): 58 µM | GI50 (HCC 2998): 3.75 µM | TGI (HCC 2998): 18.7 µM | CC50 (HCC 2998; [2]): > 100 µM | GI50 (HCT-116): 3.45 µM | TGI (HCT-116): 11.6 µM | CC50 (HCT-116; [2]): > 100 µM | GI50 (SW-620): 4.47 µM | TGI (SW-620): 91.5 µM | CC50 (SW-620; [2]): > 100 µM | GI50 (SF-295): 2.8 µM | TGI (SF-295): 14.9 µM | CC50 (SF-295; [2]): > 100 µM | GI50 (SNB-75): 3.41 µM | TGI (SNB-75): 21.7 µM | CC50 (SNB-75; [2]): > 100 µM | GI50 (U-251): 3.95 µM | TGI (U-251): 19.8 µM | CC50 (U-251; [2]): > 100 µM | GI50 (LOX IMVI): 4.11 µM | TGI (LOX IMVI): > 100 µM | CC50 (LOX IMVI; [2]): > 100 µM | GI50 (Malme-3M): 3.86 µM | TGI (Malme-3M): 26.8 µM | CC50 (Malme-3M; [2]): > 100 µM | GI50 (SK-MEL-28): 5.36 µM | TGI (SK-MEL-28): 26.2 µM | CC50 (SK-MEL-28; [2]): > 100 µM | GI50 (UACC-257): 4.34 µM | TGI (UACC-257): 16.5 µM | CC50 (UACC-257; [2]): 65.9 µM | GI50 (OVCAR-3): 4.22 µM | TGI (OVCAR-3): 20.3 µM | CC50 (OVCAR-3; [2]): > 100 µM | GI50 (OVCAR-8): 3.28 µM | TGI (OVCAR-8): 9.79 µM | CC50 (OVCAR-8; [2]): 66.2 µM | GI50 (NCI/ADR-RES): 3.45 µM | TGI (NCI/ADR-RES): > 100 µM | CC50 (NCI/ADR-RES; [2]): > 100 µM | GI50 (A498): 2.44 µM | TGI (A498): 17.5 µM | CC50 (A498; [2]): > 100 µM | GI50 (ACHN): 3.17 µM | TGI (ACHN): 19.1 µM | CC50 (ACHN; [2]): > 100 µM | GI50 (CAKI-1): 3.5 µM | TGI (CAKI-1): 10.3 µM | CC50 (CAKI-1; [2]): > 100 µM | GI50 (SN12C): 4.03 µM | TGI (SN12C): 26.5 µM | CC50 (SN12C; [2]): > 100 µM | GI50 (TK-10): 3.6 µM | TGI (TK-10): 18.8 µM | CC50 (TK-10; [2]): > 100 µM | GI50 (UO-31): 2.88 µM | TGI (UO-31): 24.8 µM | CC50 (UO-31; [2]): > 100 µM | GI50 (DU-145): 5.13 µM | TGI (DU-145): 95.5 µM | CC50 (DU-145; [2]): > 100 µM | GI50 (MCF7): 3.12 µM | TGI (MCF7): 13.3 µM | CC50 (MCF7; [2]): > 100 µM | GI50 [1]: 3.15 µM | TGI [1]: 29 µM | CC50 [1, 2]: > 100 µM
